From publication PMC4306506 (Journal of Medicinal Chemistry, 2014)
Positions of bridges follow the written chain, without caps; N, C: chain ends. Residues, ends and D or L forms follow the SMILES beside them.

Experiments:
[1] = Apparent solubility by absorbance at 280 nm; type: physicochemical; details: PBS pH 7.4, absorbance at 280 nm
Outline: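 About 1 mg test peptide in 200 μL PBS pH 7.4; upper reportable limit 5 mg/mL. Vortexed 30 s, centrifuged 13000g for 5 min. Supernatant A280 converted to concentration by Beer–Lambert, using extinction coefficients from each peptide's Trp and Tyr count. Samples kept at 4 °C and re-read at 24 and 48 h. Mean and standard deviation of three readings per sample.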

complement C3 = complement C3 (Homo sapiens, UniProt P01024); assay: Complement inhibition across biochemical and functional assays; details: C3b ELISA, C5b-9 ELISA, hemolytic assay
[2] = phase II, NCT00473928 and NCT01157065; cited from earlier work

complement C3, sequence (P01024 23-667 limits assumed): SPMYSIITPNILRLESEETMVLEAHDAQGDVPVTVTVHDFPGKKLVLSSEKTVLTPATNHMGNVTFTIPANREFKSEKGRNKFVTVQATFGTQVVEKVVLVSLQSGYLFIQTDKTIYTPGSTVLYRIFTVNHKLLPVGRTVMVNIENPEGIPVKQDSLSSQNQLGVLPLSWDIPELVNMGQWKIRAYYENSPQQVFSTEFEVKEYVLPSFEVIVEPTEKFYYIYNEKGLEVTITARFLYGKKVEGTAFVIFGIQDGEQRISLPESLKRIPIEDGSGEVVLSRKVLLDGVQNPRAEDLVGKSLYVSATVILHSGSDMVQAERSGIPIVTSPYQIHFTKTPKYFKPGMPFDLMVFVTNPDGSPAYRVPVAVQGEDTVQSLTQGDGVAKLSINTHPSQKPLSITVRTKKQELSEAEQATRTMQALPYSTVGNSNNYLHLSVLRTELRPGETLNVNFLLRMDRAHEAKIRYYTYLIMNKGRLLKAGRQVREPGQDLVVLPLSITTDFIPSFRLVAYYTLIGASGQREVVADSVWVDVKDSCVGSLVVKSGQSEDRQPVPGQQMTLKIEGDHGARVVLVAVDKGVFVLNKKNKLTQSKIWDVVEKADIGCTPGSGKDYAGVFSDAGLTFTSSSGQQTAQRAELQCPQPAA
complement C3, sequence (P01024 672-1663 partner limits assumed): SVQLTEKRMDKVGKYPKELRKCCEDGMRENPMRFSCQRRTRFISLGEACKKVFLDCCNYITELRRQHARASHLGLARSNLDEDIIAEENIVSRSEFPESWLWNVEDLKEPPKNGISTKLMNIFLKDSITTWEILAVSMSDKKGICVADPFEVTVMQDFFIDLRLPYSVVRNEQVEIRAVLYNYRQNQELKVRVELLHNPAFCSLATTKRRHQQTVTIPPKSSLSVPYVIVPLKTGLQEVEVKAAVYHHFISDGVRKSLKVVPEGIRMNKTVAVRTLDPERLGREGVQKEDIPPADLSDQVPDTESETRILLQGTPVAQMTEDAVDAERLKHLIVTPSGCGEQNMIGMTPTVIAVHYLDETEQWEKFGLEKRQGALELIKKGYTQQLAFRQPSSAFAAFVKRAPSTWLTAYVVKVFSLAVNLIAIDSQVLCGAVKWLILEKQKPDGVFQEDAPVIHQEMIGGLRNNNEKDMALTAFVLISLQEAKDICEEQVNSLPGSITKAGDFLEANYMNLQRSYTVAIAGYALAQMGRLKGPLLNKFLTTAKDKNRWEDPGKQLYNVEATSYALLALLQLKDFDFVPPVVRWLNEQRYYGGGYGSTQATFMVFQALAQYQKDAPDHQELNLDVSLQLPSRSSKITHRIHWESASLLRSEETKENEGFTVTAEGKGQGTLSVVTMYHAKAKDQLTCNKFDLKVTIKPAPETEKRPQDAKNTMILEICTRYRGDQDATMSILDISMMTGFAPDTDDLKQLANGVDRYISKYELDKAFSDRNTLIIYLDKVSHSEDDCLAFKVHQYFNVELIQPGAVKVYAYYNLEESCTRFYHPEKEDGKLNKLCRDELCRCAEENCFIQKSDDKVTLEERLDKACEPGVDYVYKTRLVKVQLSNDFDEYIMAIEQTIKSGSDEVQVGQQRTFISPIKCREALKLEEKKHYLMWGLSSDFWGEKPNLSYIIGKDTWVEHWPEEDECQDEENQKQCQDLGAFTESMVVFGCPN

With CC[C@H](C)[C@H](NC(C)=O)C(=O)N[C@H]1CSSC[C@@H](C(=O)N[C@H](C(N)=O)[C@@H](C)O)NC(=O)[C@H](CCCNC(=N)N)NC(=O)[C@H](Cc2c[nH]cn2)NC(=O)[C@@](C)(CC)NC(=O)CNC(=O)[C@H](Cc2c[nH]c3ccccc23)NC(=O)[C@H](CC(=O)O)NC(=O)[C@H](CCC(N)=O)NC(=O)[C@H](Cc2c[nH]c3ccccc23)NC(=O)[C@H](C(C)C)NC1=O [Peptide 3, Ac- ICV W QDWG{Rea}HRCT-NH2] as the compound, how does the “Solubility, in words” value [1] read?
Its value is “greatly improved aqueous solubility”.

And the “Complement inhibitory activity relative to controls, in words” value (complement C3)?
The value was “inhibitory activity similar to meW4A9”.

Which “Solubility, in words” value [1] does the source give for C=CC[C@@]1(C)NC(=O)CNC(=O)[C@H](Cc2c[nH]c3ccccc23)NC(=O)[C@H](CC(=O)O)NC(=O)[C@H](CCC(N)=O)NC(=O)[C@H](Cc2c[nH]c3ccccc23)NC(=O)[C@H](C(C)C)NC(=O)[C@@H](NC(=O)[C@@H](NC(C)=O)[C@@H](C)CC)CSSC[C@@H](C(=O)N[C@H](C(N)=O)[C@@H](C)O)NC(=O)[C@H](CCCNC(=N)N)NC(=O)[C@H](Cc2c[nH]cn2)NC1=O [Peptide 4, Ac- ICV W QDWG{Aal}HRCT-NH2] here?
Its value is “greatly improved aqueous solubility”.

What about the “Complement inhibitory activity relative to controls, in words” value (complement C3) of the same compound?
The value was “inhibitory activity similar to meW4A9”.

Which results are given for CC[C@H](C)[C@H](NC(C)=O)C(=O)N[C@H]1CSSC[C@@H](C(=O)N[C@H](C(N)=O)[C@@H](C)O)NC(=O)[C@H](CCCNC(=N)N)NC(=O)[C@H](Cc2c[nH]cn2)NC(=O)[C@](C)(CC)NC(=O)CNC(=O)[C@H](Cc2c[nH]c3ccccc23)NC(=O)[C@H](CC(=O)O)NC(=O)[C@H](CCC(N)=O)NC(=O)[C@H](Cc2c[nH]c3ccccc23)NC(=O)[C@H](C(C)C)NC1=O [Peptide 5, Ac- ICV W QDWG{Sea}HRCT-NH2]?
Solubility, in words [1]: greatly improved aqueous solubility; Complement inhibitory activity relative to controls, in words (complement C3): inhibitory activity similar to meW4A9

Which “Solubility, in words” value [1] does the source give for CC(=O)N[C@@H](CC(N)=O)C(=O)N[C@@H](CC(N)=O)C(=O)N[C@@H](CC(C)C)C(=O)N[C@H]1CSSC[C@@H](C(=O)N[C@H](C(N)=O)[C@@H](C)O)NC(=O)[C@H](CCCNC(=N)N)NC(=O)[C@H](Cc2c[nH]cn2)NC(=O)[C@H](C)NC(=O)CNC(=O)[C@H](Cc2c[nH]c3ccccc23)NC(=O)[C@H](CC(=O)O)NC(=O)[C@H](CCC(N)=O)NC(=O)[C@H](Cc2c[nH]c3ccccc23)NC(=O)[C@H](C(C)C)NC1=O [Peptide 7, Ac-NNLCV W QDWG A HRCT-NH2] (Ac-NNLCVWQDWGAHRCT-NH2; disulfide 4-14) here?
Its value is “greatly improved aqueous solubility”.

And the “Complement inhibitory activity relative to controls, in words” value (complement C3)?
The value was “inhibitory activity similar to meW4A9”.

With CC(=O)N[C@@H](CC(N)=O)C(=O)N[C@@H](CCCNC(=N)N)C(=O)N[C@@H](CC(C)C)C(=O)N[C@H]1CSSC[C@@H](C(=O)N[C@H](C(N)=O)[C@@H](C)O)NC(=O)[C@H](CCCNC(=N)N)NC(=O)[C@H](Cc2c[nH]cn2)NC(=O)[C@H](C)NC(=O)CNC(=O)[C@H](Cc2c[nH]c3ccccc23)NC(=O)[C@H](CC(=O)O)NC(=O)[C@H](CCC(N)=O)NC(=O)[C@H](Cc2c[nH]c3ccccc23)NC(=O)[C@H](C(C)C)NC1=O [Peptide 8, Ac-NRLCV W QDWG A HRCT-NH2] (Ac-NRLCVWQDWGAHRCT-NH2; disulfide 4-14) as the compound, how does the “Solubility, in words” value [1] read?
The value was “greatly improved aqueous solubility”.

And the “Complement inhibitory activity relative to controls, in words” value (complement C3)?
The value was “inhibitory activity similar to meW4A9”.

With CC[C@H](C)[C@H](NC(=O)[C@H](CO)NC(=O)[C@H](CCCNC(=N)N)NC(C)=O)C(=O)N[C@H]1CSSC[C@@H](C(=O)N[C@H](C(N)=O)[C@@H](C)O)NC(=O)[C@H](CCCNC(=N)N)NC(=O)[C@H](Cc2c[nH]cn2)NC(=O)[C@H](C)NC(=O)CNC(=O)[C@H](Cc2c[nH]c3ccccc23)NC(=O)[C@H](CC(=O)O)NC(=O)[C@H](CCC(N)=O)NC(=O)[C@H](Cc2c[nH]c3ccccc23)NC(=O)[C@H](C(C)C)NC1=O [Peptide 9, Ac-RSICV W QDWG A HRCT-NH2] as the compound, how does the “Solubility, in words” value [1] read?
Its value is “greatly improved aqueous solubility”.

What about the “Complement inhibitory activity relative to controls, in words” value (complement C3) of the same compound?
Its value is “inhibitory activity similar to meW4A9”.

With CC[C@H](C)[C@H](NC(C)=O)C(=O)N[C@H]1CSSC[C@@H](C(=O)N[C@H](C(N)=O)[C@@H](C)O)NC(=O)[C@H](CCCNC(=N)N)NC(=O)[C@H](Cc2c[nH]cn2)NC(=O)[C@H](C)NC(=O)CNC(=O)[C@H](Cc2c[nH]c3ccccc23)NC(=O)[C@H](CC(=O)O)NC(=O)[C@H](CCC(N)=O)NC(=O)[C@H](Cc2cn(C)c3ccccc23)NC(=O)[C@H](C(C)C)NC1=O [meW4A9, Ac- ICV{meW}QDWG A HRCT-NH2] as the compound, how does the “Retinal thickness in AMD patients in comparison to ranibizumab” value [2] read?
The value was “did not yield reduced retinal thickness”.
